From ChEMBL document CHEMBL1255499, “Recombinant phenotyping of cytomegalovirus UL97 kinase sequence variants for ganciclovir resistance” (Antimicrob Agents Chemother, 2010)

Assays:
Human betaherpesvirus 5 [1] = test: Antiviral activity against Human cytomegalovirus T3329 expressing UL97 kinase C603W mutant gene infected in human foreskin fibroblast measured 6 days post infection by SEAP reporter gene assay; conditions: Human betaherpesvirus 5, T3329, 144 h
Human betaherpesvirus 5 [2] = test: Antiviral activity against Human cytomegalovirus T3327 expressing UL97 kinase C603S mutant gene infected in human foreskin fibroblast measured 6 days post infection by SEAP reporter gene assay; assay type: functional, organism-based; conditions: Human betaherpesvirus 5, T3327, 144 h
Summary of the method: (§1)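 Confluent HFF (2 × 10⁵ cells/well) infected with cell-free recombinant AD169-derived SEAP-reporter CMV at MOI 0.02 for 1.5 h. Inoculum then replaced with medium holding serial 2-fold ganciclovir dilutions, top concentration 4 to 32 μM. Supernatant SEAP read by chemiluminescent substrate at day 6. EC₅₀ is the concentration giving 50% SEAP reduction, reported as mean and SD of ≥7 determinations over ≥4 setup dates.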

Human betaherpesvirus 5 [3] = test: Antiviral activity against Human cytomegalovirus T3243 expressing UL97 kinase T659I mutant gene infected in human foreskin fibroblast measured 6 days post infection by SEAP reporter gene assay; assay type: functional, organism-based; conditions: Human betaherpesvirus 5, T3243, 144 h
Summary of the method: (§2)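 Ganciclovir SEAP yield reduction. Confluent HFF (2 × 10⁵ cells/well) infected with cell-free virus stock at MOI 0.02. Inoculum removed after 1.5 h and replaced with medium containing serial 2-fold GCV dilutions, top concentration 4 to 32 μM. Supernatant SEAP read by chemiluminescent substrate at day 6. EC₅₀ is the concentration giving 50% SEAP reduction; mean and SD of ≥7 determinations over ≥4 setup dates.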

Human betaherpesvirus 5 [4] = test: Antiviral activity against Human cytomegalovirus T3216 expressing UL97 kinase A588V mutant gene infected in human foreskin fibroblast measured 6 days post infection by SEAP reporter gene assay; conditions: Human betaherpesvirus 5, T3216, 144 h
Human betaherpesvirus 5 [5] = test: Antiviral activity against Human cytomegalovirus T2924 expressing UL97 kinase H469Y mutant gene infected in human foreskin fibroblast measured 6 days post infection by SEAP reporter gene assay; assay type: functional, organism-based; conditions: Human betaherpesvirus 5, T2924, 144 h; summary of the method: as §1
Human betaherpesvirus 5 [6] = test: Antiviral activity against Human cytomegalovirus T3252 expressing UL97 kinase A594V mutant gene infected in human foreskin fibroblast measured 6 days post infection by SEAP reporter gene assay; assay type: functional, organism-based; conditions: Human betaherpesvirus 5, T3252, 144 h; summary of the method: as §1
Human betaherpesvirus 5 [7] = test: Antiviral activity against Human cytomegalovirus T3244 expressing UL97 kinase A588V mutant gene infected in human foreskin fibroblast measured 6 days post infection by SEAP reporter gene assay; conditions: Human betaherpesvirus 5, T3244, 144 h
Human betaherpesvirus 5 [8] = test: Antiviral activity against Human cytomegalovirus T3346 expressing UL97 kinase M460T mutant gene infected in human foreskin fibroblast measured 6 days post infection by SEAP reporter gene assay; assay type: functional, organism-based; conditions: Human betaherpesvirus 5, T3346, 144 h; summary of the method: as §1
Human betaherpesvirus 5 [9] = test: Antiviral activity against Human cytomegalovirus T3184 expressing UL97 kinase L405P mutant gene infected in human foreskin fibroblast measured 6 days post infection by SEAP reporter gene assay; conditions: Human betaherpesvirus 5, T3184, 144 h
Human betaherpesvirus 5 [10] = test: Antiviral activity against Human cytomegalovirus T3185 harboring Frt motif upstream of UL97 gene and expressing UL97 kinase H587Y mutant gene infected in human foreskin fibroblast measured 6 days post infection by SEAP reporter gene assay; conditions: Human betaherpesvirus 5, T3185, 144 h
Human betaherpesvirus 5 [11] = test: Antiviral activity against Human cytomegalovirus T3239 expressing UL97 kinase V665I mutant gene infected in human foreskin fibroblast measured 6 days post infection by SEAP reporter gene assay; conditions: Human betaherpesvirus 5, T3239, 144 h
Human betaherpesvirus 5 [12] = test: Antiviral activity against Human cytomegalovirus T3130 expressing UL97 kinase V665I mutant gene infected in human foreskin fibroblast measured 6 days post infection by SEAP reporter gene assay; conditions: Human betaherpesvirus 5, T3130, 144 h
Human betaherpesvirus 5 [13] = test: Antiviral activity against Human cytomegalovirus T2259 expressing UL97 kinase M460V mutant gene infected in human foreskin fibroblast measured 6 days post infection by SEAP reporter gene assay; assay type: functional, organism-based; conditions: Human betaherpesvirus 5, T2259, 144 h; summary of the method: as §1
Human betaherpesvirus 5 [14] = test: Antiviral activity against Human cytomegalovirus T3257 expressing UL97 kinase V466M mutant gene infected in human foreskin fibroblast measured 6 days post infection by SEAP reporter gene assay; conditions: Human betaherpesvirus 5, T3257, 144 h
Human betaherpesvirus 5 [15] = test: Antiviral activity against Human cytomegalovirus T3242 expressing UL97 kinase A478V mutant gene infected in human foreskin fibroblast measured 6 days post infection by SEAP reporter gene assay; conditions: Human betaherpesvirus 5, T3242, 144 h
Human betaherpesvirus 5 [16] = test: Antiviral activity against Human cytomegalovirus T3215 expressing UL97 kinase A478V mutant gene infected in human foreskin fibroblast measured 6 days post infection by SEAP reporter gene assay; conditions: Human betaherpesvirus 5, T3215, 144 h
Human betaherpesvirus 5 [17] = test: Antiviral activity against Human cytomegalovirus T2211 expressing UL97 kinase H587Y mutant gene infected in human foreskin fibroblast measured 6 days post infection by SEAP reporter gene assay; conditions: Human betaherpesvirus 5, T2211, 144 h
Human betaherpesvirus 5 [18] = test: Antiviral activity against Human cytomegalovirus T2233 expressing UL97 kinase H587Y mutant gene infected in human foreskin fibroblast measured 6 days post infection by SEAP reporter gene assay; conditions: Human betaherpesvirus 5, T2233, 144 h
Human betaherpesvirus 5 [19] = test: Antiviral activity against Human cytomegalovirus T2255 expressing UL97 kinase A594V mutant gene infected in human foreskin fibroblast measured 6 days post infection by SEAP reporter gene assay; assay type: functional, organism-based; conditions: Human betaherpesvirus 5, T2255, 144 h; summary of the method: as §1
Human betaherpesvirus 5 [20] = test: Antiviral activity against Human cytomegalovirus T3146 expressing UL97 kinase K599R mutant gene infected in human foreskin fibroblast measured 6 days post infection by SEAP reporter gene assay; conditions: Human betaherpesvirus 5, T3146, 144 h
Human betaherpesvirus 5 [21] = test: Antiviral activity against Human cytomegalovirus T2258 expressing UL97 kinase C592G mutant gene infected in human foreskin fibroblast measured 6 days post infection by SEAP reporter gene assay; assay type: functional, organism-based; conditions: Human betaherpesvirus 5, T2258, 144 h; summary of the method: as §1
Human betaherpesvirus 5 [22] = test: Antiviral activity against Human cytomegalovirus T3253 expressing UL97 kinase K599R mutant gene infected in human foreskin fibroblast measured 6 days post infection by SEAP reporter gene assay; conditions: Human betaherpesvirus 5, T3253, 144 h
Human betaherpesvirus 5 [23] = test: Antiviral activity against Human cytomegalovirus T3136 expressing UL97 kinase H469Y mutant gene infected in human foreskin fibroblast measured 6 days post infection by SEAP reporter gene assay; assay type: functional, organism-based; conditions: Human betaherpesvirus 5, T3136, 144 h; summary of the method: as §2
Human betaherpesvirus 5 [24] = test: Antiviral activity against Human cytomegalovirus T3135 expressing UL97 kinase H587Y mutant gene infected in human foreskin fibroblast measured 6 days post infection by SEAP reporter gene assay; conditions: Human betaherpesvirus 5, T3135, 144 h
Human betaherpesvirus 5 [25] = test: Antiviral activity against Human cytomegalovirus T2789 expressing UL97 kinase L405P mutant gene infected in human foreskin fibroblast measured 6 days post infection by SEAP reporter gene assay; conditions: Human betaherpesvirus 5, T2789, 144 h
Human betaherpesvirus 5 [26] = test: Antiviral activity against Human cytomegalovirus T3326 harboring Frt motif upstream of UL97 kinase N68D L126Q I244V mutant gene infected in human foreskin fibroblast measured 6 days post infection by SEAP reporter gene assay; conditions: Human betaherpesvirus 5, T3326, 144 h
Human betaherpesvirus 5 [27] = test: Antiviral activity against Human cytomegalovirus T3258 expressing UL97 kinase A594E mutant gene infected in human foreskin fibroblast measured 6 days post infection by SEAP reporter gene assay; conditions: Human betaherpesvirus 5, T3258, 144 h
Human betaherpesvirus 5 [28] = test: Antiviral activity against Human cytomegalovirus T3264 expressing UL97 kinase G623S mutant gene infected in human foreskin fibroblast measured 6 days post infection by SEAP reporter gene assay; assay type: functional, organism-based; conditions: Human betaherpesvirus 5, T3264, 144 h; summary of the method: as §2
Human betaherpesvirus 5 [29] = test: Antiviral activity against Human cytomegalovirus T3041 expressing UL97 kinase L600I mutant gene infected in human foreskin fibroblast measured 6 days post infection by SEAP reporter gene assay; assay type: functional, organism-based; conditions: Human betaherpesvirus 5, T3041, 144 h; summary of the method: as §1
Human betaherpesvirus 5 [30] = test: Antiviral activity against Human cytomegalovirus T3261 harboring Frt motif upstream of UL97 kinase infected in human foreskin fibroblast measured 6 days post infection by SEAP reporter gene assay; conditions: Human betaherpesvirus 5, T3261, 144 h
Human betaherpesvirus 5 [31] = test: Antiviral activity against Human cytomegalovirus T3259 expressing UL97 kinase C592G mutant gene infected in human foreskin fibroblast measured 6 days post infection by SEAP reporter gene assay; assay type: functional, organism-based; conditions: Human betaherpesvirus 5, T3259, 144 h; summary of the method: as §2
Human betaherpesvirus 5 [32] = test: Antiviral activity against Human cytomegalovirus T3099 expressing UL97 kinase H587Y mutant gene infected in human foreskin fibroblast measured 6 days post infection by SEAP reporter gene assay; conditions: Human betaherpesvirus 5, T3099, 144 h
Human betaherpesvirus 5 [33] = test: Antiviral activity against Human cytomegalovirus T3240 expressing UL97 kinase N510S mutant gene infected in human foreskin fibroblast measured 6 days post infection by SEAP reporter gene assay; assay type: functional, organism-based; conditions: Human betaherpesvirus 5, T3240, 144 h; summary of the method: as §2
Human betaherpesvirus 5 [34] = test: Antiviral activity against Human cytomegalovirus T3331 expressing UL97 kinase C603R mutant gene infected in human foreskin fibroblast measured 6 days post infection by SEAP reporter gene assay; assay type: functional, organism-based; conditions: Human betaherpesvirus 5, T3331, 144 h; summary of the method: as §1

Nc1nc2c(ncn2COC(CO)CO)c(=O)[nH]1 [GANCICLOVIR]
EC50 (Human betaherpesvirus 5 [1]): 7.81 µM
EC50 (Human betaherpesvirus 5 [2]): 1.85 µM
EC50 (Human betaherpesvirus 5 [3]): 1.26 µM
EC50 (Human betaherpesvirus 5 [4]): 1.23 µM
EC50 (Human betaherpesvirus 5 [5]): 1.33 µM
EC50 (Human betaherpesvirus 5 [6]): 8.48 µM
EC50 (Human betaherpesvirus 5 [7]): 0.99 µM
EC50 (Human betaherpesvirus 5 [8]): 9.24 µM
EC50 (Human betaherpesvirus 5 [9]): 2.76 µM
EC50 (Human betaherpesvirus 5 [10]): 0.96 µM
EC50 (Human betaherpesvirus 5 [11]): 1.06 µM
EC50 (Human betaherpesvirus 5 [12]): 1.22 µM
EC50 (Human betaherpesvirus 5 [13]): 8.52 µM
EC50 (Human betaherpesvirus 5 [14]): 1.24 µM
EC50 (Human betaherpesvirus 5 [15]): 0.77 µM
EC50 (Human betaherpesvirus 5 [16]): 0.95 µM
EC50 (Human betaherpesvirus 5 [17]): 1.1 µM
EC50 (Human betaherpesvirus 5 [18]): 1.11 µM
EC50 (Human betaherpesvirus 5 [19]): 9.24 µM
EC50 (Human betaherpesvirus 5 [20]): 0.94 µM
EC50 (Human betaherpesvirus 5 [21]): 3.36 µM
EC50 (Human betaherpesvirus 5 [22]): 1.23 µM
EC50 (Human betaherpesvirus 5 [23]): 1.05 µM
EC50 (Human betaherpesvirus 5 [24]): 1 µM
EC50 (Human betaherpesvirus 5 [25]): 3.02 µM
EC50 (Human betaherpesvirus 5 [26]): 1.09 µM
EC50 (Human betaherpesvirus 5 [27]): 2.98 µM
EC50 (Human betaherpesvirus 5 [28]): 1.13 µM
EC50 (Human betaherpesvirus 5 [29]): 1.5 µM
EC50 (Human betaherpesvirus 5 [30]): 0.99 µM
EC50 (Human betaherpesvirus 5 [31]): 3 µM
EC50 (Human betaherpesvirus 5 [32]): 1.02 µM
EC50 (Human betaherpesvirus 5 [33]): 1.14 µM
EC50 (Human betaherpesvirus 5 [34]): 8.18 µM
